pKi: −log10 of the molar value.
How the values were obtained:
Mus musculus [1] = test: Compound was evaluated for its antinociceptive activity in the mouse tail flick (MTF) test following peroral administration; type: functional; settings: po
Method in brief: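 Mouse tail flick test, D'Amour and Smith procedure as modified by Ling et al., with oral (po) dosing. ED50 in mg/kg with 95% confidence limits, derived by Finney probit analysis.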

Mus musculus [2] = test: Antinociceptive activity in mouse tail flick test following s.c. administration.; type: functional
Method in brief: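 Mouse tail flick test, D'Amour and Smith procedure as modified by Ling et al., with compound given subcutaneously. ED50 in mg/kg with 95% confidence limits, derived by Finney probit analysis.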

Mu-type opioid receptor [3] = molecular target: T1, Mu-type opioid receptor (Cavia porcellus, UniProt P97266); test: Displacement of [3H]DAGO from mu opioid receptors in guinea pig brain (minus cerebellum).; type: tissue-based
T1 sequence (P97266 whole entry): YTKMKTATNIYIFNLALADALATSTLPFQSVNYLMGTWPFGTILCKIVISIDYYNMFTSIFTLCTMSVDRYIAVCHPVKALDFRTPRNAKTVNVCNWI
Method in brief: (§1)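 μ sites in fresh guinea pig brain homogenate (minus cerebellum) were labelled with [3H]DAGO for 40 min at 25 °C. Samples were filtered on GF/C, washed with ice-cold Tris buffer, and bound radioactivity counted. Nonspecific binding was set with 10^-6 M naloxone. Ki by Cheng–Prusoff, as the mean of triplicate curves (n = 3 experiments).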

[4] = molecular target: T2, Kappa-type opioid receptor (Cavia porcellus, UniProt P41144); test: Displacement of [3H]U-69593 from kappa opioid receptors in guine pig brain (minus cerebellum).; type: tissue-based
T2 sequence (P41144 whole entry): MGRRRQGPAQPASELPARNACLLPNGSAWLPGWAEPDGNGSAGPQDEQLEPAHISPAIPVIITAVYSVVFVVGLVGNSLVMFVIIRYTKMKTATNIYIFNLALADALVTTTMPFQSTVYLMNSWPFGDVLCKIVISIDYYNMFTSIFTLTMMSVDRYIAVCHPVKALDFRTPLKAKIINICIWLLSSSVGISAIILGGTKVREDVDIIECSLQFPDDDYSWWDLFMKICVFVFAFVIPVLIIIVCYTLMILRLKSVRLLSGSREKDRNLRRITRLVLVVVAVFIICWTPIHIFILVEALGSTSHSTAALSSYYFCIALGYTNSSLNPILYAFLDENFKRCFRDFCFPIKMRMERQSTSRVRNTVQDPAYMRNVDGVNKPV

Mus musculus [5] = test: Compound was evaluated for its antinociceptive activity in the mouse tail flick (MTF) test following subcutaneous administration of 10 mg/kg; type: functional
Method in brief: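 Mouse tail flick test, D'Amour and Smith procedure as modified by Ling et al. A single 10 mg/kg subcutaneous dose was given and the result recorded as % protection.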

Mu-type opioid receptor [6] = molecular target: T1, Mu-type opioid receptor; test: Compound was evaluated for its binding affinity against Opioid receptor mu 1 subtype in guinea pig brain (minus cerebellum) using [3H]-DAGO as radioligand.; type: tissue-based; method in brief: as §1
[7] = molecular target: T2, Kappa-type opioid receptor; test: Compound was evaluated for its binding affinity against Opioid receptor kappa 1 subtype in guinea pig brain (minus cerebellum) using [3H]U-69593 as radioligand.; type: tissue-based
Method in brief: (§2)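 Fresh guinea pig brain homogenate (cerebellum removed) incubated with κ-selective [3H]U-69593 and competitor for 50 min at 25 °C. Samples were filtered on GF/C, washed and counted by liquid scintillation. Nonspecific binding was set with 10^-6 M naloxone. Ki from Cheng–Prusoff, as the mean of triplicate concentration–response curves (n = 3 experiments).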

Mu-type opioid receptor [8] = molecular target: T1, Mu-type opioid receptor; test: Compound was evaluated for its binding affinity against opioid receptor mu subtype in guinea pig brain (minus cerebellum) using [3H]DAGO as radioligand.; type: tissue-based; method in brief: as §1
[9] = molecular target: T2, Kappa-type opioid receptor; test: Compound was evaluated for its binding affinity against Opioid receptor kappa 1 subtype in guinea pig brain (minus cerebellum). using [3H]U-69593 as radioligand.; type: tissue-based; method in brief: as §2
[10] = Mus musculus, Tail, sc, read-out: ED50

`O=C(Cc1ccc(Cl)c(Cl)c1)N1CCCC[C@H]1CN1CCCC1` was tested, and the ED50 (Mus musculus [1]) was 0.89 mg/kg, the ED50 (Mus musculus [2]; [10]) was 0.05 mg/kg and the pKi (Mu-type opioid receptor [3]) was 5.81. The pKi [4] was 9.62.
Work on `O=C(Cc1ccccc1C(F)(F)F)N1CCCCC1CN1CCCC1` (configuration not stated) yielded a Protection (Mus musculus [5]) of 60%, a pKi (Mu-type opioid receptor [3]) of under 5.00 and a pKi [4] of 8.07.
`O=C(Cc1ccc(O)cc1)N1CCCCC1CN1CCCC1` (configuration not stated) gave a Protection (Mus musculus [5]) of 0%, a pKi (Mu-type opioid receptor [3]) of under 5.00 and a pKi [4] of 6.71.
`O=C(Cc1ccc(Cl)c(Cl)c1)N1CCCC[C@@H]1CN1CCCC1` gave an ED50 (Mus musculus [2]; [10]) of 17.5 mg/kg, a pKi (Mu-type opioid receptor [3]) of 5.15 and a pKi [4] of 7.81.
For `O=C(Cc1ccc(Cl)c(Cl)c1)N1CCCCC1CN1CCCCC1` (configuration not stated), the pKi (Mu-type opioid receptor [6]) was 5.32, the pKi [7] was 9.32 and the ED50 (Mus musculus [2]; [10]) was 0.19 mg/kg.
`CN1CC[C@]23c4c5ccc(O)c4O[C@H]2[C@@H](O)C=C[C@H]3[C@H]1C5` [MORPHINE] gave an ED50 (Mus musculus [2]; [10]) of 2.8 mg/kg.
With `O=C(Cc1ccc(F)cc1)N1CCCCC1CN1CCCC1` (configuration not stated) the ED50 (Mus musculus [2]; [10]) was 9.22 mg/kg, the pKi (Mu-type opioid receptor [3]) was under 5.00 and the pKi [4] was 7.81.
Work on `CN1CCCC1C1CCCCN1C(=O)Cc1ccc(Cl)c(Cl)c1` (stereo in doubt; 41) yielded an ED50 (Mus musculus [2]; [10]) of 0.4 mg/kg, a pKi (Mu-type opioid receptor [3]) of 6.33 and a pKi [4] of 9.48.
For `O=C(Cc1ccc(C(F)(F)F)cc1)N1CCCCC1CN1CCCC1` (stereo in doubt; 21), the ED50 (Mus musculus [1]) was 1.17 mg/kg, the ED50 (Mus musculus [2]; [10]) was 0.11 mg/kg and the pKi (Mu-type opioid receptor [3]) was 5.63. It also gave a pKi [4] of 9.24.
With `CN(C)CC1CCCCN1C(=O)Cc1ccc(Cl)c(Cl)c1` (configuration not stated) the pKi (Mu-type opioid receptor [6]) was 5.52, the pKi [7] was 8.87 and the ED50 (Mus musculus [2]; [10]) was 0.92 mg/kg.
Work on `O=C(Cc1ccc(C(F)(F)F)cc1)N1CCCCC1CN1CCCC1` (stereo in doubt; 20) yielded an ED50 (Mus musculus [2]) of 0.2 mg/kg, a pKi (Mu-type opioid receptor [3]) of 5.45 and a pKi [4] of 9.11.
Work on `CC(C1CCCCN1C(=O)Cc1ccc(Cl)c(Cl)c1)N(C)C` (stereo in doubt; 38) yielded a pKi (Mu-type opioid receptor [8]) of under 5.00, a Protection (Mus musculus [5]) of 0% and a pKi [4] of 6.00.
`O=C(Cc1ccc(Cl)cc1)N1CCCCC1CN1CCCC1` (configuration not stated) was tested, and the ED50 (Mus musculus [2]; [10]) was 0.84 mg/kg, the pKi (Mu-type opioid receptor [3]) was 5.23 and the pKi [4] was 8.77.
With `CN1CCCC1C1CCCCN1C(=O)Cc1ccc(Cl)c(Cl)c1` (stereo in doubt; 42) the Protection (Mus musculus [5]) was 40%, the pKi (Mu-type opioid receptor [3]) was 6.06 and the pKi [4] was 7.93.
In the case of `O=C(Cc1ccc(Cl)c(Cl)c1)N1CCCCC1CN1CCCC1` (configuration not stated), the pKi (Mu-type opioid receptor [6]) was 5.73, the pKi [9] was 9.28 and the ED50 (Mus musculus [2]; [10]) was 0.09 mg/kg.
Molecule `CC(C1CCCCN1C(=O)Cc1ccc(Cl)c(Cl)c1)N(C)C` (stereo in doubt; 37) has an ED50 (Mus musculus [2]; [10]) of 0.38 mg/kg, a pKi (Mu-type opioid receptor [3]) of 6.12 and a pKi [4] of 9.22.
Work on `CCN(CC)CC1CCCCN1C(=O)Cc1ccc(Cl)c(Cl)c1` (configuration not stated) yielded an ED50 (Mus musculus [2]; [10]) of 0.77 mg/kg, a pKi (Mu-type opioid receptor [3]) of 5.30 and a pKi [4] of 8.89.
Work on `CN(C)C[C@@H]1CCCCN1C(=O)Cc1ccc(Cl)c(Cl)c1` yielded an ED50 (Mus musculus [2]; [10]) of 0.87 mg/kg, a pKi (Mu-type opioid receptor [3]) of 5.67 and a pKi [4] of 9.15.
With `CC(C)(C)c1ccc(CC(=O)N2CCCCC2CN2CCCC2)cc1` (configuration not stated) the ED50 (Mus musculus [2]; [10]) was 1 mg/kg.
Molecule `Cc1ccc(CC(=O)N2CCCCC2CN2CCCC2)cc1C` (configuration not stated) has an ED50 (Mus musculus [2]; [10]) of 2.89 mg/kg, a pKi (Mu-type opioid receptor [3]) of 5.27 and a pKi [4] of 8.74.
`O=C(Cc1ccc([N+](=O)[O-])cc1)N1CCCCC1CN1CCCC1` (configuration not stated) showed an ED50 (Mus musculus [2]; [10]) of 0.49 mg/kg.
For `O=C(Cc1cccc([N+](=O)[O-])c1)N1CCCCC1CN1CCCC1` (configuration not stated), the ED50 (Mus musculus [2]; [10]) was 0.86 mg/kg.
Molecule `O=C(Cc1ccc(Br)cc1)N1CCCCC1CN1CCCC1` (configuration not stated) has an ED50 (Mus musculus [2]; [10]) of 0.46 mg/kg, a pKi (Mu-type opioid receptor [3]) of 5.53 and a pKi [4] of 9.08.
Molecule `O=C(Cc1cccc(C(F)(F)F)c1)N1CCCCC1CN1CCCC1` (configuration not stated) has an ED50 (Mus musculus [2]; [10]) of 0.38 mg/kg, a pKi (Mu-type opioid receptor [3]) of under 5.00 and a pKi [4] of 8.97.
For `Cc1ccc(CC(=O)N2CCCCC2CN2CCCC2)cc1` (configuration not stated), the ED50 (Mus musculus [2]; [10]) was 3.88 mg/kg, the pKi (Mu-type opioid receptor [3]) was under 5.00 and the pKi [4] was 8.42.
In the case of `O=C(Cc1ccc(C2CCCCC2)cc1)N1CCCCC1CN1CCCC1` (configuration not stated), the Protection (Mus musculus [5]) was 0%, the pKi (Mu-type opioid receptor [3]) was 6.01 and the pKi [4] was 6.08.

Reference: ChEMBL document CHEMBL1125742, “(2S)-1-(arylacetyl)-2-(aminomethyl)piperidine derivatives: novel, highly selective kappa opioid analgesics” (J Med Chem, 1991)
